This is a sample that favours compounds with a hit; in the whole collection about 0.64% have one here.
TNF necrop inh = inhibitors of TNF-alpha triggered necroptosis, primary screen, cell-based, Jurkat FADD-/-, single concentration | Jurkat FADD-/- TNF necroptosis rescue, ATP luminescence, 24 h; 0 = TNF only, 100 = no-TNF cells | activation (protection from cell death), % at 10 µM | 220,000 tested, 0.068% active | AID 463075, 2010;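 active means activation, meaning protection from cell death, of at least 50% relative to plate controls; inactive means activation below 50%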;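 further: necroptosis triggered by 40 ng/mL TNF-alpha added together with compound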
SDO1 yeast rescue = growth rescue of sdo1-depleted yeast, primary screen, S. cerevisiae, bone marrow failure model. z-score at 10 µM. S. cerevisiae sdo1-depleted JHY4D growth rescue, OD600 30 h; stronger effect = higher value; pdr5 snq2 efflux-pump mutant strain. AID 817, 2007. 140,000 tested, 0.21% active;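 active means z-score above 3 at both the 24 hr and the 30 hr optical density reads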;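 further: z-score against mean and SD of all compound wells on the same plate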
Rad51 HR inh = human RAD51 strand exchange inhibitors, primary screen, biochemical, fluorescence. AID 1385, 2008. inhibition, % at 10 µM. hRad51 DNA strand exchange, fluorescence dequenching. DNA repair protein RAD51 homolog 1 (Homo sapiens), Q06609. 200,000 tested, 0.085% active;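 active means inhibition above 40% at the single screening dose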;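 further: 0% = DMSO control wells and 100% = blanks with heterologous ssDNA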
Target sequence (Q06609 whole entry, looked up): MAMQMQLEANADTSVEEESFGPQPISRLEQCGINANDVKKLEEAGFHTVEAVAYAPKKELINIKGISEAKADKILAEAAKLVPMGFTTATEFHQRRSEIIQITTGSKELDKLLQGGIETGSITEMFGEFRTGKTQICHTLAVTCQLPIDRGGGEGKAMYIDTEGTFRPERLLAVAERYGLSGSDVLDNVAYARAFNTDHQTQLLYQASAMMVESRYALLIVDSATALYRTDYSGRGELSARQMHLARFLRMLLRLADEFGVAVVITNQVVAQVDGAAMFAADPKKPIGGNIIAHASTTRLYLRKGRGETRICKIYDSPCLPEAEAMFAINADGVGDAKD
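Test system: preformed human Rad51 ssDNA filaments; also added: Donor/quencher-labelled 47-bp dsDNA substrate; doses: 10 µM final, single point; times: 37 °C 15-min filament assembly, 30-min compound preincubation, 15-min exchange; detection: FRET fluorescence dequenching, excitation 485 nm, emission 520 nm; read-out basis: Fluorescence-based percent inhibition, control- and blank-normalised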
zVAD death inh = inhibitors of zVAD-triggered necroptosis, primary screen, L929 cells; L929 zVAD necroptosis rescue, ATP luminescence, 24 h; with zVAD 60 µM; viability rescue, % at 10 µM; 220,000 tested, 0.38% active; AID 1377, 2008;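 active means activation, scaled between plate controls, above about 75%, limit read from the data; inactive means activation under that limit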;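 further: 0% = zVAD with DMSO and 100% = DMSO alone without zVAD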
zVAD necrop conf = inhibitors of zVAD-triggered necroptosis in L929, confirmation, L929 cells, duplicate runs; shares compounds with zVAD death inh; L929 zVAD-induced necroptosis rescue, ATP luminescence, 24 h; activation (protection from necroptosis), % at 10 µM; 760 tested, 16% active; AID 463117, 2010;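 active means mean protection from necroptosis of at least 50% over duplicate tests; inactive means mean protection below 50%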;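 further: 0% = cells with zVAD alone and 100% = vehicle cells without zVAD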
* marks the source's active call; other numbers are inactive results; nt = no result given.

SMILES	TNF necrop inh	SDO1 yeast rescue	Rad51 HR inh	zVAD death inh	zVAD necrop conf
CCN1CCN(Cc2ccc(NC(=O)c3ccc(C)c(NC(=O)c4nccnc4N)c3)cc2C(F)(F)F)CC1	21	nt	1	80*	79*
COc1ccc(/C=N/Nc2nc3ccccc3[nH]2)cc1OC	40	1.2	-8	79*	49
COc1ccc(/C=N/Nc2nc3ccccc3s2)cc1O	59*	nt	nt	79*	76*
O=C1NC(Cc2c[nH]c3ccccc23)C(=O)N1Cc1ccc(CN2C(=O)NC(Cc3c[nH]c4ccccc34)C2=O)cc1 (stereo not drawn)	1	nt	8	1	nt
O=C1CC(/C=C/c2ccc(Cl)cc2)=Nc2ccccc2N1	-1	nt	-4	77*	1
COc1cccc(NC(=S)NN=C2CCCCCC2)c1	1	nt	nt	-1	nt
CCCCCC(=O)NNC(=O)c1ccc(-c2ccccc2)cc1	-1	0.08	0	0	nt
COCCNC(=O)c1ccc(-n2c(SCc3ccncc3)nc3ccccc3c2=O)cc1	1	nt	3	-4	nt
Cc1cc(S(=O)(=O)NCC(C)C)ccc1OCC(=O)NCc1ccco1	0	nt	-9	1	nt
CC(=O)Nc1cc2c(cc1NC(=O)Cn1nc(-c3ccc4c(c3)OCCO4)ccc1=O)OCCO2	-2	-0.09	-5	0	nt
CC(C)OCCCNC(=S)Nc1ccc(S(N)(=O)=O)cc1	3	0.24	5	75*	2
c1cc(Nc2ncnc3sc4c(c23)CCC4)ccn1	-1	nt	5	0	nt
Cc1ccc(NC(=O)COc2ccc(-c3nnco3)cc2)cc1S(=O)(=O)N1CCOCC1	0	nt	5	78*	2
CCn1c(=NC(=O)c2ccc(S(=O)(=O)N3CCOCC3)cc2)sc2cccc(OC)c21	-10	-0.29	-1	77*	8
CC(=O)Nc1cc(-c2ccc(F)cc2)[nH]n1	-1	nt	-2	76*	31
Cc1ccc(NC(=O)/C=N/OCC(=O)NCc2ccccc2Cl)cc1	2	nt	19	0	nt
O=C(CCCNS(=O)(=O)c1ccccc1)NCc1ccco1	2	1.2	0	0	nt
C#CCNC(=O)C(C)c1ncc(C(F)(F)F)cc1Cl (stereo not drawn)	-1	nt	20	2	nt
COc1ccccc1NC(=O)/C(=N/OCc1ccc(C#N)cc1)C(C)=O	-1	nt	14	76*	1
COc1cccc(NC(=O)Nc2ccc(C(C)(C)C)cc2)c1	2	nt	-25	79*	8
CC1CCN(c2nc(Cl)nc(Nc3ccc([N+](=O)[O-])cc3)n2)CC1	-6	-1.5	nt	nt	nt
COCCCNC(=O)c1c(N)n(-c2cccc(S(N)(=O)=O)c2)c2nc3ccccc3nc12	-3	0.87	-11	-1	nt
COc1cc(OC)c(C2=NOC(C(=O)N3CCc4ccccc4C3)C2)cc1Cl (stereo not drawn)	-1	-1.8	3	0	nt
CCOc1ccc(NC(=O)Nc2ccc3nsnc3c2)cc1	-1	nt	-4	81*	1
CCCCN1C(=O)/C(=C(/C#N)C(=O)N2CCCC2)c2ccccc21	-3	nt	27	1	nt
SMILES	TNF necrop inh	SDO1 yeast rescue	Rad51 HR inh	zVAD death inh	zVAD necrop conf
Cc1cnc(NC(=O)c2ccc(OCC3CCCO3)cc2)s1 (stereo not drawn)	38	nt	-5	75*	75*
Oc1[nH]c2ccccc2c1/C=N/c1nccs1	-4	0.68	nt	76*	35
O=C(Nc1ccc2c(c1)OCO2)c1noc2c1CCCCC2	2	0.14	-5	80*	7
COc1ccc(/C=N/NC(=O)C(=O)Nc2ccccn2)cc1OC	0	-0.54	1	1	nt
CC(C)OC(=O)N(C)c1ccc(C(O)(C(F)(F)F)C(F)(F)F)cc1	-2	-0.49	4	77*	9
CNc1ncc(C(=O)c2ccccc2)s1	5	0.3	-3	4	nt
CCOc1ccc(NC(=O)NC23CC4CC(CC(C4)C2)C3)cc1	3	-0.68	8	88*	47
O=C(COc1ccc2c(C(F)(F)F)cc(=O)oc2c1)NCc1cccs1	1	0.12	nt	1	nt
Cn1c(=O)c2c(nc(SCC(=O)N3CCc4ccccc43)n2Cc2ccc(F)cc2)n(C)c1=O	1	nt	nt	0	nt
Cc1nc2c(ccc3nc(NC(=O)C4CC4)sc32)s1	1	nt	-9	80*	18
